Results published in ChEMBL document CHEMBL4261499, “Chiral disubstituted piperidinyl ureas: a class of dual diacylglycerol lipase-α and ABHD6 inhibitors” (Medchemcomm, 2017).
pIC50: −log10 of the molar value.

What was measured:
[1] = biological target: T1, Monoacylglycerol lipase ABHD6 (Homo sapiens, UniProt Q9BV23); test: Inhibition of recombinant human ABHD6 expressed in HEK293 cells by AmplifuTM red dye based fluorescence assay; type: cell-based
T1 sequence (Q9BV23 whole entry): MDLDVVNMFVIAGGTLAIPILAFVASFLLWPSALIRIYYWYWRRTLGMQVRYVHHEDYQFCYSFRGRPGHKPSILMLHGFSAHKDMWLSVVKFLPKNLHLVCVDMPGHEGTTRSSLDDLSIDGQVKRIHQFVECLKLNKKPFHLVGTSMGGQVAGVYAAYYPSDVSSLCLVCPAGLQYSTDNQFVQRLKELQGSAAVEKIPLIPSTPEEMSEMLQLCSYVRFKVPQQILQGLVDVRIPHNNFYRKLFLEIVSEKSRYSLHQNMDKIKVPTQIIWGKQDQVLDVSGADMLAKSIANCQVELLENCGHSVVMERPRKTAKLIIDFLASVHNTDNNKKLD
In short: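 Membranes from transiently transfected HEK293T cells expressing human ABHD6, 40 μg mL-1 final protein. Real-time coupled fluorescence assay with natural substrate 2-AG (25 μM). Glycerol released is detected via glycerol kinase, glycerol-3-phosphate oxidase and HRP (0.2 U mL-1 each), 0.125 mM ATP and 10 μM Amplifu Red. Assay contains 5% DMSO and 0.5% acetonitrile. pIC50 ± SEM.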

[2] = biological target: T2, Diacylglycerol lipase-alpha (Mus musculus) (UniProt Q6WQJ1); test: Inhibition of MB064 labelling of DAGLalpha in mouse brain homogenates at 10 uM pretreated for 30 mins followed by MB064 addition and measured after 20 mins by activity based protein profiling assay relative to control; type: tissue-based
T2 sequence (whole entry): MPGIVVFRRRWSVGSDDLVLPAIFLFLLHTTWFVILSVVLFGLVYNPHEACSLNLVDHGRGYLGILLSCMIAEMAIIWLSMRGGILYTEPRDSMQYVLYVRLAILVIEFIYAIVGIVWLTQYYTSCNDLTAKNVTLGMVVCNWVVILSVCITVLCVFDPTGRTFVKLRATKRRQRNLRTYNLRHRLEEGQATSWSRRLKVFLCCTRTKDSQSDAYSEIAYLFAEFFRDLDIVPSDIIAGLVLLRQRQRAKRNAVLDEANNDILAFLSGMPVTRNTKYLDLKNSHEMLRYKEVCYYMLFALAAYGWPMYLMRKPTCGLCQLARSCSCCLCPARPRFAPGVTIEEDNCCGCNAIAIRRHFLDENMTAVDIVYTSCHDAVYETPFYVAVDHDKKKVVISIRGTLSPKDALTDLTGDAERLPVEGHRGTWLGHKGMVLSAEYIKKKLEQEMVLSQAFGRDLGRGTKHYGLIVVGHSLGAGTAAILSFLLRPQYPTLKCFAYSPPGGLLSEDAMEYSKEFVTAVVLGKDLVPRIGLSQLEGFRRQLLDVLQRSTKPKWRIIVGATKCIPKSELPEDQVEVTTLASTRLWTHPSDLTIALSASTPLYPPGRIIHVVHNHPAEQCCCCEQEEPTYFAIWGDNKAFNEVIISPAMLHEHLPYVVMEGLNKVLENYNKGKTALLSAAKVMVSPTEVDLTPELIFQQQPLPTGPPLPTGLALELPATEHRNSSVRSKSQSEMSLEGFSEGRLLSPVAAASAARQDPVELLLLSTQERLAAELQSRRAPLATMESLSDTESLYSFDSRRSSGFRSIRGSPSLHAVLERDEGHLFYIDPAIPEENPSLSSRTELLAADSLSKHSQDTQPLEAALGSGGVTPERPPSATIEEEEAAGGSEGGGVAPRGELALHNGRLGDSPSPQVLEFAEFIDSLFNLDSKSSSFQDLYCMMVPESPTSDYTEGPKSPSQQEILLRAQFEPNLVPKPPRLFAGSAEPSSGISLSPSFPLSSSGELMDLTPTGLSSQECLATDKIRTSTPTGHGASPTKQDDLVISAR
In short: (§1)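 Mouse brain membrane proteome preincubated 30 min with inhibitor (10 μM), then labelled with MB064 probe (0.25 μM, 20 min). Readout by gel-based competitive ABPP. Band intensities corrected for protein loading per lane from Coomassie staining. Means ± SEM, n = 3.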

[3] = biological target: T3, Diacylglycerol lipase-alpha (Homo sapiens, UniProt Q9Y4D2); test: Inhibition of recombinant human DAGLalpha expressed in HEK293 cells using PNP-butyrate as substrate pretreated for 20 to 30 mins followed by substrate addition measured every 60 secs for 20 mins by colorimetric method; type: cell-based
T3 sequence (Q9Y4D2 whole entry): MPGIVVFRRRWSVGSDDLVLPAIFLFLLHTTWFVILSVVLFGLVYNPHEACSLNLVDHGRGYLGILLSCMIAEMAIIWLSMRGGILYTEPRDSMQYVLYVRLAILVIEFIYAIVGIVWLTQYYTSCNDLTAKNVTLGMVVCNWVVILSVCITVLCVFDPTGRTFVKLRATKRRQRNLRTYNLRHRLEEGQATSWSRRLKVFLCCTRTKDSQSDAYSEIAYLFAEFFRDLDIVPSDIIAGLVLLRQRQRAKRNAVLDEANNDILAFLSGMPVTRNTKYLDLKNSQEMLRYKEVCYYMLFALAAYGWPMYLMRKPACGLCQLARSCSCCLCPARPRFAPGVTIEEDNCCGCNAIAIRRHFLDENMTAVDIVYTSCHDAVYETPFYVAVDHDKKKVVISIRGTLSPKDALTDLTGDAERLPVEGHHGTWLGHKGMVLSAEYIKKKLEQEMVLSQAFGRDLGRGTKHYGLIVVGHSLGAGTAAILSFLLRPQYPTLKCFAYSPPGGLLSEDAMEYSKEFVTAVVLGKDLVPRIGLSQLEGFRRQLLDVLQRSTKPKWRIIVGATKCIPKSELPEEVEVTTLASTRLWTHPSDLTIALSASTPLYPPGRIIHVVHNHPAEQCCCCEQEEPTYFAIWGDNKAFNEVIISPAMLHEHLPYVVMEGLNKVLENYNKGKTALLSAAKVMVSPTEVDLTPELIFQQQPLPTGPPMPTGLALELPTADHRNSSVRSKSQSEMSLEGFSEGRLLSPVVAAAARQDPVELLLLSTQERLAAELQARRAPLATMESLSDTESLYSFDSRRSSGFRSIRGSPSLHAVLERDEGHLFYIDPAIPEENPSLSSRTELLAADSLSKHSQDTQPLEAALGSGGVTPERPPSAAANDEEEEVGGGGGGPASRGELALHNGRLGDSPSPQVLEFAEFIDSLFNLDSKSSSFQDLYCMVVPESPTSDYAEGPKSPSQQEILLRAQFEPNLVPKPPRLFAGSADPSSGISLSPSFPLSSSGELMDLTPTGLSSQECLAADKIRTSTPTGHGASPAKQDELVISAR
In short: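 Membrane fraction from HEK293T cells transiently transfected with human DAGLα (PEI transfection, harvested at 72 h). Membranes used at 0.05 μg μL-1 final protein in 50 mM HEPES pH 7.2. Colorimetric readout of para-nitrophenylbutyrate hydrolysis. pIC50 ± SEM.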

[4] = biological target: T4, Monoacylglycerol lipase ABHD6 (Mus musculus) (UniProt Q8R2Y0); test: Inhibition of MB064 labelling of ABHD6 in mouse brain homogenates at 10 uM pretreated for 30 mins followed by MB064 addition and measured after 20 mins by activity based protein profiling assay relative to control; type: tissue-based; in short: as §1
T4 sequence (whole entry): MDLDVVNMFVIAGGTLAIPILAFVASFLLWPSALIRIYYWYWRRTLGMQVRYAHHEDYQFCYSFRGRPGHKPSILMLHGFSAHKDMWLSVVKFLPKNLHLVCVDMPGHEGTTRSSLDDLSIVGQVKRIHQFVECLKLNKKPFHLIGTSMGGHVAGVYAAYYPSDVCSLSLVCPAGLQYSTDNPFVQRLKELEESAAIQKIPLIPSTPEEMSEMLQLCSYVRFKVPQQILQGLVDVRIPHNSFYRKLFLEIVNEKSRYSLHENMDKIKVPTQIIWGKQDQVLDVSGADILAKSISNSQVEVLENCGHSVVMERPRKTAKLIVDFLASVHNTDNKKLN

O=C(N1CCC=C[C@H]1COCc1ccccc1)n1cc(-c2ccc(-c3ccccc3)cc2)nn1
pIC50 [1]: 7.00
inhibition [2]: 30%
pIC50 [3]: 5.90
inhibition [4]: 84%

O=C(N1CCC=C[C@@H]1COCc1ccccc1)n1cnc(-c2ccc(-c3ccccc3)cc2)c1
pIC50 [1]: < 5.00
pIC50 [3]: < 5.00

O=C(N1CCC=C[C@@H]1COCc1ccccc1)n1cnc(-c2ccc(Br)cc2)c1
pIC50 [1]: < 5.00
inhibition [2]: -9%
pIC50 [3]: < 5.00

O=C(N1CCC=C[C@@H]1COCc1ccccc1)n1ccc(-c2ccc(Br)cc2)n1
pIC50 [1]: < 5.00
inhibition [2]: -3%
pIC50 [3]: < 5.00
inhibition [4]: -3%

O=C(N1CC=C[C@@H](O)[C@H]1COCc1ccccc1)n1cc(-c2ccc(-c3ccccc3)cc2)nn1
pIC50 [1]: 6.60
inhibition [2]: 18%
pIC50 [3]: < 5.00
inhibition [4]: 83%

O=C(N1C[C@H](O)C=C[C@@H]1Cc1ccccc1)n1cc(-c2ccc(-c3ccccc3)cc2)nn1
pIC50 [1]: 8.50
inhibition [2]: 92%
pIC50 [3]: 7.80
inhibition [4]: 96%

O=C(N1CCC=C[C@@H]1Cc1ccccc1)n1cc(-c2ccc(-c3ccccc3)cc2)nn1
pIC50 [1]: 8.60
inhibition [2]: 99%
pIC50 [3]: 9.10
inhibition [4]: 96%

O=C(N1CCC=C[C@@H]1COCc1ccccc1)n1cnc(-c2ccc(-c3ccccc3)cc2)n1
pIC50 [1]: < 5.00
inhibition [2]: 0%
pIC50 [3]: < 5.00

O=C(N1CC=C[C@@H](O)[C@@H]1COCc1ccccc1)n1cc(-c2ccc(-c3ccccc3)cc2)nn1
pIC50 [1]: 6.10
inhibition [2]: 6%
pIC50 [3]: < 5.00
inhibition [4]: 18%

O=C(N1C[C@H](O)C=C[C@@H]1COCc1ccccc1)n1cc(-c2ccc(-c3ccccc3)cc2)nn1
pIC50 [1]: 8.30
inhibition [2]: 87%
pIC50 [3]: 7.60
inhibition [4]: 95%

O=C(N1CCC=C[C@H]1Cc1ccccc1)n1cc(-c2ccc(-c3ccccc3)cc2)nn1
pIC50 [1]: 7.60
inhibition [2]: 83%
pIC50 [3]: 7.10
inhibition [4]: 90%

O=C(N1CCCC[C@@H]1Cc1ccccc1)n1cc(-c2ccc(-c3ccccc3)cc2)nn1
inhibition [2]: 99%
inhibition [4]: 95%

O=C(N1CCC=C[C@@H]1COCc1ccccc1)n1ccc(-c2ccc(-c3ccccc3)cc2)n1
pIC50 [1]: < 5.00
pIC50 [3]: < 5.00
inhibition [4]: -3%

O=C(Oc1ccc([N+](=O)[O-])cc1)N1CCC=C[C@@H]1COCc1ccccc1
pIC50 [1]: < 5.00
pIC50 [3]: < 5.00

O=C(N1C[C@H](O)C=C[C@H]1COCc1ccccc1)n1cc(-c2ccc(-c3ccccc3)cc2)nn1
pIC50 [1]: 6.50
inhibition [2]: 5%
pIC50 [3]: < 5.00
inhibition [4]: 50%
